The source of these data is ChEMBL document CHEMBL2086354, “Testing the promiscuity of commercial kinase inhibitors against the AGC kinase group using a split-luciferase screen” (J Med Chem, 2012).

Structures are written as SMILES. Active and inactive are the calls of the source. The calls are words filed in the database; no cut-off is given here. A value given as a limit tells only on which side of the number the result lay.

Experiment [1] is described as follows: Inhibition of Protein kinase A at 10 uM by luciferase assay. An outline of the steps:
(§1)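 Cell-free split-luciferase competitive binding assay. Cfluc-kinase fusion mRNA was co-translated with Fos-Nfluc mRNA in rabbit reticulocyte lysate at 30 °C for 90 min, frozen at −80 °C overnight and thawed on ice. Lysate held tracer 2 at 120 nM final and inhibitor at 10 μM final (DMSO), 1 h at room temperature. Luciferin reagent was added and luminescence read (1 s integration), in duplicate.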

In experiment [2] the target is Serine/threonine-protein kinase 32B (Homo sapiens) (UniProt Q9NY57). Kind of experiment: Inhibition of STK32B at 10 uM by luciferase assay. An outline of the steps:
as §1

In experiment [3] the target is T1, Myotonin-protein kinase (Homo sapiens) (UniProt Q09013).
T1 sequence (whole entry): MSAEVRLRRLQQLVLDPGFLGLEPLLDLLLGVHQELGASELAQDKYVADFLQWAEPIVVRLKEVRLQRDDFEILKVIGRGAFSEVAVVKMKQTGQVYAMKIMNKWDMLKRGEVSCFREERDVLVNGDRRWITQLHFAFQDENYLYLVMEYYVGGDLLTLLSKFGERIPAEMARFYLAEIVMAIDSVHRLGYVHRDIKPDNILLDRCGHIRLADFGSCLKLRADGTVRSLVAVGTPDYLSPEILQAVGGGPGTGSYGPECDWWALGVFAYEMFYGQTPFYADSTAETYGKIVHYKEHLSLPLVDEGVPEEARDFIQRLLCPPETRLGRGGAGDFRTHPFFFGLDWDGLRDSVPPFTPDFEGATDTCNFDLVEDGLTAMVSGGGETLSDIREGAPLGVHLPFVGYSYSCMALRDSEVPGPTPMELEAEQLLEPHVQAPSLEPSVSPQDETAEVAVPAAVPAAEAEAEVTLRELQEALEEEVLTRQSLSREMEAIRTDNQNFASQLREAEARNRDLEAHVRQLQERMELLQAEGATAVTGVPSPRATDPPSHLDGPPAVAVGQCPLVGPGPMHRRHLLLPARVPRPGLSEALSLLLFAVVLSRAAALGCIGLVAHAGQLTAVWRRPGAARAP
Kind of experiment: Inhibition of DMPK at 10 uM by luciferase assay. An outline of the steps: as §1

The target in experiment [4] is T2, cAMP-dependent protein kinase catalytic subunit PRKX (Homo sapiens) (UniProt P51817).
T2 sequence (whole entry): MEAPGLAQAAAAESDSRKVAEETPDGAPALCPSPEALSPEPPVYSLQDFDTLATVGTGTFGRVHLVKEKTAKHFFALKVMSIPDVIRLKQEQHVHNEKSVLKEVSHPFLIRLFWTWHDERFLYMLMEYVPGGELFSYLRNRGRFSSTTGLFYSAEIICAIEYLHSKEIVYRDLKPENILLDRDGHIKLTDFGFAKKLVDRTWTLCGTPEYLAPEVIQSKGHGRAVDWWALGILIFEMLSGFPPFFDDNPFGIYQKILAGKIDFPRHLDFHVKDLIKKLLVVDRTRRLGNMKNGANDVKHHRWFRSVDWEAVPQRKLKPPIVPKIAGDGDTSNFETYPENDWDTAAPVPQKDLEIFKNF
Kind of experiment: Inhibition of PRKX at 10 uM by luciferase assay. An outline of the steps: as §1

In experiment [5] the target is Protein kinase C eta type (Homo sapiens) (UniProt P24723). Kind of experiment: Inhibition of Protein kinase C eta type at 10 uM by luciferase assay. An outline of the steps: as §1
Experiment [6] deals with Protein kinase C theta type (Homo sapiens) (UniProt Q04759). Put plainly: Inhibition of Protein kinase C theta type at 10 uM by luciferase assay. An outline of the steps:
as §1

For experiment [7], the target named is T3, Serine/threonine-protein kinase Sgk3 (Homo sapiens) (UniProt Q96BR1).
T3 sequence (whole entry): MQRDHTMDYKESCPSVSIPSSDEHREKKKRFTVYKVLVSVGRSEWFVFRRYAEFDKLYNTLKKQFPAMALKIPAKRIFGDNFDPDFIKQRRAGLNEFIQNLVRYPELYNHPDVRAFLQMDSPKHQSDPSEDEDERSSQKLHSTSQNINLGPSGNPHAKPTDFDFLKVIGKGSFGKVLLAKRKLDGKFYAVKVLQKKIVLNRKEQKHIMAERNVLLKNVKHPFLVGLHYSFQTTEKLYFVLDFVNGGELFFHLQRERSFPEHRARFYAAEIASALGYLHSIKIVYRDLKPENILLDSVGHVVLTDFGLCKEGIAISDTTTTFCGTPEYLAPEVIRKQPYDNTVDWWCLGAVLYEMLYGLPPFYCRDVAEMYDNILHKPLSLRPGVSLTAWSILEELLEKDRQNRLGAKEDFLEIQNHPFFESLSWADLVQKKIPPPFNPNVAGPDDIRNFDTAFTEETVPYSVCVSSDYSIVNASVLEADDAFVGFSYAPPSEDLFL
Put plainly: Inhibition of SGK3 at 10 uM by luciferase assay. An outline of the steps: as §1

The target in experiment [8] is T4, Serine/threonine-protein kinase Sgk2 (Homo sapiens) (UniProt Q9HBY8).
T4 sequence (whole entry): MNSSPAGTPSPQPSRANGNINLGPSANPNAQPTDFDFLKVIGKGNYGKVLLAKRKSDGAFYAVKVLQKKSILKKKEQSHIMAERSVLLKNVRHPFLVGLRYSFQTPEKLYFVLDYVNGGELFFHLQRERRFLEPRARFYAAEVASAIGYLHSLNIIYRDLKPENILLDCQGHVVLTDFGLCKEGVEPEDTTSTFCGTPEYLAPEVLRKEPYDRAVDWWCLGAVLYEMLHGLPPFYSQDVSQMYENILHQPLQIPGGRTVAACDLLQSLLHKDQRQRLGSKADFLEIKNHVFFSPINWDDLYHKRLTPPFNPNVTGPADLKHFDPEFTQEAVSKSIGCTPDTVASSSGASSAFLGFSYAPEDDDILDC
Put plainly: Inhibition of SGK2 at 10 uM by luciferase assay. An outline of the steps: as §1

Experiment [9] deals with T5, Aurora kinase C (Homo sapiens) (UniProt Q9UQB9).
T5 sequence (whole entry): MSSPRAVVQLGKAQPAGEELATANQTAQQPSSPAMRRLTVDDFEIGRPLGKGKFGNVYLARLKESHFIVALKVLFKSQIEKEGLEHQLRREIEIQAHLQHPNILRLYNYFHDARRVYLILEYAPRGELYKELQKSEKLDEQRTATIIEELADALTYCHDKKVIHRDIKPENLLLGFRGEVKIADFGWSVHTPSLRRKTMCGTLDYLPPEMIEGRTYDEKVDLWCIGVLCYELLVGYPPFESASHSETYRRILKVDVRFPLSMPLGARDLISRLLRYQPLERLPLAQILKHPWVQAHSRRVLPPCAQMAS
Put plainly: Inhibition of Aurora kinase C at 10 uM by luciferase assay. An outline of the steps:
as §1

The target of experiment [10] is Aurora kinase B (Homo sapiens) (UniProt Q96GD4). Put plainly: Inhibition of Aurora kinase B at 10 uM by luciferase assay. An outline of the steps:
as §1

The target in experiment [11] is RAC-gamma serine/threonine-protein kinase (Homo sapiens) (UniProt Q9Y243). Kind of experiment: Inhibition of AKT3 at 10 uM by luciferase assay. An outline of the steps: (§2)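 Cell-free split-firefly-luciferase competitive binding assay: Cfluc-kinase fusion mRNA co-translated with Fos-Nfluc mRNA in rabbit reticulocyte lysate, 30 °C for 90 min, then frozen at −80 °C and thawed on ice. Luminescence read after luciferin reagent, in duplicate. Percent inhibition = 1 − (background-subtracted signal ÷ DMSO positive control).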

Experiment [12] has as its target RAC-alpha serine/threonine-protein kinase (Homo sapiens) (UniProt P31749). Kind of experiment: Inhibition of AKT1 at 10 uM by luciferase assay. An outline of the steps:
as §2

The target of experiment [13] is T6, Protein kinase C epsilon type (Homo sapiens) (UniProt Q02156).
T6 sequence (whole entry): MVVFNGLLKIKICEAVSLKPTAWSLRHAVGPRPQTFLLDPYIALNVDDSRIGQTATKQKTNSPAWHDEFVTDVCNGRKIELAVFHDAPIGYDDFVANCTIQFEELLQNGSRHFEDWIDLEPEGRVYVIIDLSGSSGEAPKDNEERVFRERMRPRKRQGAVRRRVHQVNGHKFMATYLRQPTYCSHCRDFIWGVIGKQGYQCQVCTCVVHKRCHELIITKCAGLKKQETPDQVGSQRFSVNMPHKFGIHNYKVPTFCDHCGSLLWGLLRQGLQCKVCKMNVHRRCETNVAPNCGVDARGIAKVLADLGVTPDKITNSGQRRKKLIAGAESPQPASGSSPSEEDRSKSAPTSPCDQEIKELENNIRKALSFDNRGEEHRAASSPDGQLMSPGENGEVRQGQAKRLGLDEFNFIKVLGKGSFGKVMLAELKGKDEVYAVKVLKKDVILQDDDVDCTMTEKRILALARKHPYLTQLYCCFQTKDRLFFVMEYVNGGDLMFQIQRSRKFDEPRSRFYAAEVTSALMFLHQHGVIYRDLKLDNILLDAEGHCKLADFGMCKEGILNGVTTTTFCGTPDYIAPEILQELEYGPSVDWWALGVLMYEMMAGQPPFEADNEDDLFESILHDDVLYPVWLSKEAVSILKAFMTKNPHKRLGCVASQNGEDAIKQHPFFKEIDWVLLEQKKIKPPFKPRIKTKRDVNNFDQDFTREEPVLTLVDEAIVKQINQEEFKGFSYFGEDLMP
Put plainly: Inhibition of Protein kinase C epsilon type at 10 uM by luciferase assay. An outline of the steps:
as §2

Experiment [14] deals with RAC-beta serine/threonine-protein kinase (Homo sapiens) (UniProt P31751). Kind of experiment: Inhibition of AKT2 at 10 uM by luciferase assay. An outline of the steps:
as §2

The target of experiment [15] is Protein kinase C gamma type (Homo sapiens) (UniProt P05129). Kind of experiment: Inhibition of Protein kinase C gamma type at 10 uM by luciferase assay. An outline of the steps:
as §2

Experiment [16] has as its target Protein kinase C delta type (Homo sapiens) (UniProt Q05655). Put plainly: Inhibition of Protein kinase C delta type at 10 uM by luciferase assay. An outline of the steps: as §2

Protein kinase C eta type (Homo sapiens), sequence (P24723 whole entry): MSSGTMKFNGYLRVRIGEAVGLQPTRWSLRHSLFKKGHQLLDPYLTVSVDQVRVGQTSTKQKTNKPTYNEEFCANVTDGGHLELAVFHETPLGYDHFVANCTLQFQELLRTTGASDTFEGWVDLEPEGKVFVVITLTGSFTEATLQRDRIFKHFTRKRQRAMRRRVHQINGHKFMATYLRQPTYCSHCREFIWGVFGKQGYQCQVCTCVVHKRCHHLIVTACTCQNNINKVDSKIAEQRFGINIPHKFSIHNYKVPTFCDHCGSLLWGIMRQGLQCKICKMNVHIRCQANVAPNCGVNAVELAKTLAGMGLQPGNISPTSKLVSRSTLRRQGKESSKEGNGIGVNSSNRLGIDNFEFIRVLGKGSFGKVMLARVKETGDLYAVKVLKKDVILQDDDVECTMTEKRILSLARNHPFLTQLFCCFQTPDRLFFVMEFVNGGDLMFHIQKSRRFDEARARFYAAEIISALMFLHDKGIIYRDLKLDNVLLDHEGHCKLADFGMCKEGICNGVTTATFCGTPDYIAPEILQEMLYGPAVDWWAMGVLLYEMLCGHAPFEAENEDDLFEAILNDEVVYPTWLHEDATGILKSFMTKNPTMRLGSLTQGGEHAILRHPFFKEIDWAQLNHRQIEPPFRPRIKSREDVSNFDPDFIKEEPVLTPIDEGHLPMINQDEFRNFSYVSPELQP
Protein kinase C theta type (Homo sapiens), sequence (Q04759 whole entry, looked up): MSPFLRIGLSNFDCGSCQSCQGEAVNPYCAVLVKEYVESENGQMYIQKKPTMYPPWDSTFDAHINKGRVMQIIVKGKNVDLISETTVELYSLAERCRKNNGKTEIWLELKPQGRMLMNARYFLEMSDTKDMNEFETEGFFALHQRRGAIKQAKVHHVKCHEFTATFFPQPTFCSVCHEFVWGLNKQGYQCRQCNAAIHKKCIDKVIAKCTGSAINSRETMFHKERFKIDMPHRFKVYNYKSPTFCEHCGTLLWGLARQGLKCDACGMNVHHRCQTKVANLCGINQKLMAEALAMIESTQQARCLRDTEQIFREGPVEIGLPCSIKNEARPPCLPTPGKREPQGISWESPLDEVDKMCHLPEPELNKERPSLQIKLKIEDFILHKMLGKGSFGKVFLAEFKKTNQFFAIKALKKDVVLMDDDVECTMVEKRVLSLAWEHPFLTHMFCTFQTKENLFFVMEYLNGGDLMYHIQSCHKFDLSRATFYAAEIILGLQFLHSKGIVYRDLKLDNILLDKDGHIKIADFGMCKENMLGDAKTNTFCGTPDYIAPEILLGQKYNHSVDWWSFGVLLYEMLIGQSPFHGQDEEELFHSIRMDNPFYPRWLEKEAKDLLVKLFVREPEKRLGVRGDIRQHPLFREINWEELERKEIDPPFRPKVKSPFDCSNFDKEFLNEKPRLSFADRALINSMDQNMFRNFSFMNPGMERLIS
Aurora kinase B (Homo sapiens), sequence (Q96GD4 whole entry): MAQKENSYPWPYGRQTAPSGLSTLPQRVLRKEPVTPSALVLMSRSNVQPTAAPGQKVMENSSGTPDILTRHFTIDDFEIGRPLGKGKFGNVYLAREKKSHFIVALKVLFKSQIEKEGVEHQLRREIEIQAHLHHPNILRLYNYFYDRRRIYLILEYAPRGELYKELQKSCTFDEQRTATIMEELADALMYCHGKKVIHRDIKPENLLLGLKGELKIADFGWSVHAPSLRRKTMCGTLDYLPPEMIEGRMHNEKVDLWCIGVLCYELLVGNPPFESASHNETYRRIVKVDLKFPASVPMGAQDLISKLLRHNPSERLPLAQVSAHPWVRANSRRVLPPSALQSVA
Serine/threonine-protein kinase 32B (Homo sapiens), sequence (Q9NY57 whole entry): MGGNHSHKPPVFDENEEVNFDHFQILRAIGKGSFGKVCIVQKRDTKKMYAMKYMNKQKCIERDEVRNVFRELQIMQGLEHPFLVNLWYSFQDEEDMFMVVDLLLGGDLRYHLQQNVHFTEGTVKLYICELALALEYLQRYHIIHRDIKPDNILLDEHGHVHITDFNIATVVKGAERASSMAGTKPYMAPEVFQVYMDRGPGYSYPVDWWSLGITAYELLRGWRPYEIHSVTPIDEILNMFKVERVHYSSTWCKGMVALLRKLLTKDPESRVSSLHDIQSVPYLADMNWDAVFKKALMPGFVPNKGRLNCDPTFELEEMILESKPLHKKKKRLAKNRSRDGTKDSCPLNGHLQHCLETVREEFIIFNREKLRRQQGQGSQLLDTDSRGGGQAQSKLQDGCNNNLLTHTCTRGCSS
RAC-gamma serine/threonine-protein kinase (Homo sapiens), sequence (Q9Y243 whole entry, the tested form may be a part): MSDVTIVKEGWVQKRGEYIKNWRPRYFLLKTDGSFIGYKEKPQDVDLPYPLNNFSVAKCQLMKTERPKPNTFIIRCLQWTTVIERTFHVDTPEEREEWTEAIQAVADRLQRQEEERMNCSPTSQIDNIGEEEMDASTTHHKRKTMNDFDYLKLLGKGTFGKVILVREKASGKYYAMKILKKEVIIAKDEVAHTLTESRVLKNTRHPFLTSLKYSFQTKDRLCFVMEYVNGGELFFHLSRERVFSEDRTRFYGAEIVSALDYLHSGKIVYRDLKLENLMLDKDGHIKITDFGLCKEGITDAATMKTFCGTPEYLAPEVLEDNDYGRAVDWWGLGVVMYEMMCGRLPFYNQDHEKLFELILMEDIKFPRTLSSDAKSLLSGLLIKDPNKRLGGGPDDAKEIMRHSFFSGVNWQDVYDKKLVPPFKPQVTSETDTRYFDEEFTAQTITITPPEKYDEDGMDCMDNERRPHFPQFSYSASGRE
RAC-beta serine/threonine-protein kinase (Homo sapiens), sequence (P31751 whole entry): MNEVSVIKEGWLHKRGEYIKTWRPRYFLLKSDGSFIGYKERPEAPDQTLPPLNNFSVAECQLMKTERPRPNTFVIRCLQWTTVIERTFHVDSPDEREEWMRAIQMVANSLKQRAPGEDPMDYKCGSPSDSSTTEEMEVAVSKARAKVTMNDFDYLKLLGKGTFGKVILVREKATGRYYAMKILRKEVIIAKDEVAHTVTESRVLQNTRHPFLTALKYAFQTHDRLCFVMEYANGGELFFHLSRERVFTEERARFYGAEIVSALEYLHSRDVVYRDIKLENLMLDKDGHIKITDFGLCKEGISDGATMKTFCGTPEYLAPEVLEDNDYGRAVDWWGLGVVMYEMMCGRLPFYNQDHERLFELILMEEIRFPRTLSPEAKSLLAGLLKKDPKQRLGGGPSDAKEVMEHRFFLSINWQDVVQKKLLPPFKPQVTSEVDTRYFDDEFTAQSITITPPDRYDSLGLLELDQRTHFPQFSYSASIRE
RAC-alpha serine/threonine-protein kinase (Homo sapiens), sequence (P31749 whole entry): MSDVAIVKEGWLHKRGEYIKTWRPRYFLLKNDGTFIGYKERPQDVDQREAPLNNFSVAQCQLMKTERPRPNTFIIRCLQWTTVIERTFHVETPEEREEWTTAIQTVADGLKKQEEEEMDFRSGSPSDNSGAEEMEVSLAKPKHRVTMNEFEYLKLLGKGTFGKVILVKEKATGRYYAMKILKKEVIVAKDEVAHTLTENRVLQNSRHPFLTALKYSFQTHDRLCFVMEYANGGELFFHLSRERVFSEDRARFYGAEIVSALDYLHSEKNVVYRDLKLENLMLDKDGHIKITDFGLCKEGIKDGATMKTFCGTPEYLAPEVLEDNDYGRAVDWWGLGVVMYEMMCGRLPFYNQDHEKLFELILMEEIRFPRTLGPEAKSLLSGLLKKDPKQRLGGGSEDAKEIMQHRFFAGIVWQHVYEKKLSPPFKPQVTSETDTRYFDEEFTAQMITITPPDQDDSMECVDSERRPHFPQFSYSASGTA
Protein kinase C delta type (Homo sapiens), sequence (Q05655 whole entry, looked up): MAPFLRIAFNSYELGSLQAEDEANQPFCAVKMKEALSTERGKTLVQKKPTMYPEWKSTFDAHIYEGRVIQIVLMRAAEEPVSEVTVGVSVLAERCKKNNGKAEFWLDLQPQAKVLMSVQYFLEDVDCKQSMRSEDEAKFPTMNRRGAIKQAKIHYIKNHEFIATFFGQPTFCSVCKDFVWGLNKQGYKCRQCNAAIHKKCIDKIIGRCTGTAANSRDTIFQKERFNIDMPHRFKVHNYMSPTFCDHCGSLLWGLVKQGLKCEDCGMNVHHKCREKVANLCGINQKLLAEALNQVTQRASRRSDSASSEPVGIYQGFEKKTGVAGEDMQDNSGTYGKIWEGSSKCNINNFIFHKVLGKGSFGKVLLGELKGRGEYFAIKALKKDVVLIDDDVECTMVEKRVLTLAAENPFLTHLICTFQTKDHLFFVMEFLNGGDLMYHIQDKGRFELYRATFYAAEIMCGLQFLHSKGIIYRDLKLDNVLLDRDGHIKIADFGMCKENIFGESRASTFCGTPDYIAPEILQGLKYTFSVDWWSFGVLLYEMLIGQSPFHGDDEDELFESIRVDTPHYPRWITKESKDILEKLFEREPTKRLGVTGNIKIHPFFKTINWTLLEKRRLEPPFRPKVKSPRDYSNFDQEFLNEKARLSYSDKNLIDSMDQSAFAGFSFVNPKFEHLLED

In the case of `Cc1ccc(-c2nn(C(C)(C)C)c3ncnc(N)c23)cc1`, the inhibition (as a rule, how much of the control response was suppressed) in experiment [1] is 19%; in experiment [2] it was more than 40%; in experiment [3] it was 32%.
For `CC(C)(C)n1nc(-c2ccc(Cl)cc2)c2c(N)ncnc21`, the values for the inhibition in experiment [1], in [2] and in [3] were 19%, more than 40% and 32%, respectively.
In the case of `O=S(=O)(NCCNC/C=C/c1ccc(Br)cc1)c1cccc2cnccc12`, the inhibition in [4] is more than 65%; in [5] it was 20%; in [6], 20%; in experiment [1] it was more than 65%; in [7] it was 20%; in experiment [8], 20%.
For `CO[C@@H]1[C@H](N(C)C(=O)c2ccccc2)C[C@H]2O[C@]1(C)n1c3ccccc3c3c4c(c5c6ccccc6n2c5c31)C(=O)NC4`, the inhibition result in [2] is “Active”.
As to `NC(=O)Nc1sc(-c2ccc(F)cc2)cc1C(N)=O`, the inhibition in experiment [9] and in experiment [10] was more than 25% throughout. Further, in [5], the inhibition entry was “Active”.
Consider `O=S(=O)(c1cccc2cnccc12)N1CCCNCC1`, for which the inhibition entry in experiment [4] and in experiment [1] was “Active” throughout.
Take `Fc1ccc(Cl)cc1-c1nc(Nc2ccncc2)c2nccnc2n1`: the inhibition in experiment [11], in experiment [12], in experiment [13], in [5], in experiment [6] and in experiment [14] was more than 25% in each case.
For the compound `CN(C)CCCn1cc(C2=C(c3c[nH]c4ccccc34)C(=O)NC2=O)c2ccccc21`, the inhibition result in experiment [15], in [5] and in [6] was “inactive” each time.
For the compound `C[C@@H](N)[C@H]1CC[C@H](C(=O)Nc2ccncc2)CC1`, the inhibition result in experiment [4] is “Active”.
On the same count and under the same terms, to `O=S(=O)(c1cccc2c(Cl)cccc12)N1CCCNCC1` belongs “inactive”.
Consider `O=C1NC(=O)c2cc(Nc3ccc(F)cc3)c(Nc3ccc(F)cc3)cc21`, for which the inhibition was found to be 22% in experiment [15] and 30% in experiment [3].
Regarding `Cc1[nH]c(/C=C2\C(=O)Nc3ccc(S(=O)(=O)Cc4c(Cl)cccc4Cl)cc32)c(C)c1C(=O)N1CCC[C@@H]1CN1CCCC1`, the inhibition in experiment [9] and in experiment [10] was more than 25% in each case.
As to `O=C(c1ccc(Nc2nccc(-c3cc4ccccc4s3)n2)cc1)N1CCC(N2CCCC2)CC1`, the inhibition in experiment [4] was more than 29%; in experiment [13] it was more than 29%; in experiment [5], 83%; in experiment [6], more than 29%; in experiment [7], more than 60%; in experiment [10], more than 29%. The compound further registered an inhibition in experiment [8] of more than 60%.
In the case of `Cn1cc(C2=C(c3cn(CCCSC(=N)N)c4ccccc34)C(=O)NC2=O)c2ccccc21`, the inhibition in experiment [16], in experiment [15], in experiment [13], in [5] and in experiment [6] was 47% in each case.
Regarding `O=S(=O)(c1cccc2c(O)nccc12)N1CCCNCC1`, the inhibition entry in [4] is “Active”.
Turning to `COc1cc2c(Nc3ccc(NC(=O)c4ccccc4)cc3)ncnc2cc1OCCCN1CCOCC1`, the inhibition in [9] and in [10] was more than 50% in each case.
For the compound `O=C1NC(=O)c2c1c1c3ccccc3[nH]c1c1[nH]c3ccccc3c21`, the inhibition entry in experiment [16], in [11], in experiment [15], in [12], in experiment [13] and in [14] was “inactive” throughout.
`O=C1NC(=O)c2c1c1c3ccccc3n3c1c1c2c2ccccc2n1C1CCC3O1`: the inhibition in [8] is more than 60%.
In the case of `COc1cc2ncn(-c3cc(OCc4ccccc4C(F)(F)F)c(C(N)=O)s3)c2cc1OC`, the inhibition in [9] and in experiment [10] was more than 25% throughout.
